{"source": "PubChem BioAssay AID2237", "about": "(Johns Hopkins Ion Channel Center, 2010)", "note": "The campaign covered roughly 310,000 compounds. About 1,500 (0.48%) were called active.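 Rule for the calls: active = B-score above 5 SD of library B-scores, and initial fluorescence ratio not above library mean plus 5 SD; inactive = the rest.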 Only a selection was taken, and actives are over-represented in it overall."}
{"target": "Short transient receptor potential channel 4 (Mus musculus) (UniProt Q9QUQ5)", "sequence (Q9QUQ5 whole entry, looked up)": "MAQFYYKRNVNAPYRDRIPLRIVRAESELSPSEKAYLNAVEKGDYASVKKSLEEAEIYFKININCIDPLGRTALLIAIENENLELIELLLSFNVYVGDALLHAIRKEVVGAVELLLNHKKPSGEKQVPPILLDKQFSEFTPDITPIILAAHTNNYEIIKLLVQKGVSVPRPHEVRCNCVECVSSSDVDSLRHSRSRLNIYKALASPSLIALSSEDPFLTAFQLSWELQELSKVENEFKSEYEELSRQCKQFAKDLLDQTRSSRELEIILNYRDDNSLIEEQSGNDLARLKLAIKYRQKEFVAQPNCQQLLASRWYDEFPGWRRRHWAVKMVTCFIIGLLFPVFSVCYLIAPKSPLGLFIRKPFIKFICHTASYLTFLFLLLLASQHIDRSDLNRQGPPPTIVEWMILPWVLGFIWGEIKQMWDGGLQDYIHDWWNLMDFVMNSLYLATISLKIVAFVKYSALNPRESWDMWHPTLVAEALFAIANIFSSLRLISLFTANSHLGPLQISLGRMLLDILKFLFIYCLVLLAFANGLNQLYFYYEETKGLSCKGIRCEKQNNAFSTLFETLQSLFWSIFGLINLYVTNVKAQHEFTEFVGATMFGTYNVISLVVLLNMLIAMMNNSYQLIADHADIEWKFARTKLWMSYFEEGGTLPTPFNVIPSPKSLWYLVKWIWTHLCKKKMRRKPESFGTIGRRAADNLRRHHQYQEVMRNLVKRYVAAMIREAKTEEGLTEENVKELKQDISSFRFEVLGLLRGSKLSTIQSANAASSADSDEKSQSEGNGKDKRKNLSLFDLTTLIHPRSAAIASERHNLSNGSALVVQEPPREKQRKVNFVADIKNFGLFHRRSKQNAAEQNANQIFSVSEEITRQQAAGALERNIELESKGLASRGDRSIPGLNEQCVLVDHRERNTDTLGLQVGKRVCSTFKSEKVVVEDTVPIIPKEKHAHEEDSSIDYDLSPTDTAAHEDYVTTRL", "experiment": "TRPC4 cation channel opening, calcium rise – Fluo4 calcium, HEK293 TRPC4beta/mu-opioid cells, primary screen (AID 2237);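 for B-score: positive B-score marks a calcium rise read as TRPC4 activation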", "details": "Fluo4 calcium fluorescence, at 10 µM; hits give high values", "how_it_was_run": "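System: HEK293 cells stably co-expressing mouse TRPC4beta and mu-opioid receptor; Schedule: Fluo4 dye loading 45 min at room temperature, 110 s recording; Detection: Fluo4 fluorescence, kinetic; Evaluation: B-scored integrated calcium fluorescence ratio; Controls: buffer (low) and maximal DAMGO (high).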"}
{"smiles": "CSc1ccc(C(=O)C2CCCN(Cc3ccn[nH]3)C2)cc1", "note": "(stereo not given)", "B-score": "52 (active)"}
{"smiles": "CCCCCCCCCCCCn1ccc(=N)cc1", "B-score": "inactive"}
{"smiles": "O=C1NC(=O)C(C/C=C/c2ccccc2)C(=O)N1", "B-score": "inactive"}
{"smiles": "c1ccc(CCN2CCC3(CC2)OCCO3)cc1", "B-score": "inactive"}
{"smiles": "CC(=C1C(=O)c2ccccc2C1=O)N1CCN(CCN=Cc2c(O)n(C)c(=O)n(C)c2=O)CC1", "B-score": "inactive"}
{"smiles": "Cc1ccc(CN2CCCC(C(=O)c3ccc4c(c3)OCO4)C2)cc1C", "note": "(stereo not given)", "B-score": "inactive"}
{"smiles": "CC(=O)N(C1=NCCCS1)c1ccccc1F", "B-score": "44 (active)"}
{"smiles": "c1ccc2sc(C3CCCNC3)nc2c1", "note": "(stereo not given)", "B-score": "159 (active)"}
{"smiles": "C[N+]1(C)CCOC(O)(c2ccc(-c3ccc(C4(O)C[N+](C)(C)CCO4)cc3)cc2)C1", "note": "(stereo not given)", "B-score": "inactive"}
{"smiles": "COC(=O)C1=C(c2cc3ccccc3s2)C[C@@H]2CC[C@H]1N2C(=O)NCCO", "B-score": "72 (active)"}
{"smiles": "COc1cc(OC)cc(C2(C#N)CCN(C)CC2)c1", "B-score": "inactive"}
{"smiles": "COC(=O)C1=C(c2ccccc2)C[C@@H]2CC[C@H]1N2C(=O)N1CCCCC1", "B-score": "inactive"}
{"smiles": "CCN(CC)C(=O)c1ccc(NC(=O)c2cc(-n3cnnc3)ccc2Cl)cc1", "B-score": "inactive"}
{"smiles": "CCN1CCN(c2nc3c(c(=O)[nH]2)CCC3)CC1", "B-score": "inactive"}
{"smiles": "Cc1nc2ccccn2c1P(=S)(N1CCCCC1)N1CCCCC1", "B-score": "87 (active)"}
{"smiles": "COC(=O)C1=C(c2cc3ccccc3s2)C[C@@H]2CC[C@H]1N2C(=O)NC(C)C", "B-score": "inactive"}
{"smiles": "Cc1ccnc(-n2c(C)cc(/C=C3\\C(=O)NC(=S)N(C)C3=O)c2C)c1", "B-score": "inactive"}
{"smiles": "Cc1ccc(Cn2nnnc2CN2CCC(n3nnc4ccccc43)CC2)cc1", "B-score": "inactive"}
{"smiles": "COc1ccc(CNCCc2c[nH]c3ccccc23)cc1OC", "B-score": "88 (active)"}
{"smiles": "C=CCN1C(=O)C2(C(C(=O)OCC)=C(N)Oc3c2c(=O)oc2ccccc32)c2ccccc21", "note": "(stereo not given)", "B-score": "inactive"}
{"smiles": "Cn1c(C(=O)N2CCC(C(=O)N3CCC4(CC3)OCCO4)CC2)cc2sccc21", "B-score": "inactive"}
{"smiles": "CN(C)CCN(CC1CCCN(Cc2ccccc2F)C1)C(=O)Cc1ccc(F)c(F)c1", "note": "(stereo not given)", "B-score": "inactive"}
{"smiles": "CCC1(C)CC(CCNCc2ccc(N(C)C)cc2)(c2ccc(F)cc2)CCO1", "note": "(stereo not given)", "B-score": "114 (active)"}
{"smiles": "COc1ccc(N=Cc2c(O)n(C)c(=O)[nH]c2=O)cc1", "B-score": "inactive"}
{"smiles": "CC(=NC1CCN(Cc2ccccc2)CC1)c1c(O)n(C)c(=O)n(C)c1=O", "B-score": "inactive"}
{"smiles": "O=c1c2ccccc2nc(-c2ccc(Cl)cc2Cl)n1-c1ccncc1", "B-score": "inactive"}
{"smiles": "c1ccc2sc(N3CCNCC3)nc2c1", "B-score": "173 (active)"}
{"smiles": "c1ccc(CCNC2CCCCCC2)cc1", "B-score": "inactive"}
{"smiles": "COc1ccc(C(=O)C2CCCN(Cc3ccc(C)s3)C2)cc1OC", "note": "(stereo not given)", "B-score": "inactive"}
{"smiles": "COc1ccc2c(c1O)-c1cccc3c1[C@@H](C2)N(C)CC3", "B-score": "inactive"}
{"smiles": "CCCCC(=O)N/N=C/c1c(O)n(-c2ccccc2)c(=O)[nH]c1=O", "B-score": "inactive"}
{"smiles": "COc1ccc(CNCCc2ccc3c(c2)OCO3)c(OC)c1OC", "B-score": "inactive"}
{"smiles": "CCCCC(=O)N/N=C/c1c(O)n(CCC2=CCCCC2)c(=O)[nH]c1=O", "B-score": "inactive"}
{"smiles": "CN(C)C(=O)Oc1ccc(NC(=O)N2CCOCC2)cc1", "B-score": "inactive"}
{"smiles": "CCN(CC)CCOC(=O)c1cc2cc(COC)ccc2o1", "B-score": "inactive"}
{"smiles": "COc1ccccc1N=C1SCCCN1C", "B-score": "inactive"}
{"smiles": "c1cncc(CNCCc2c[nH]c3ccccc23)c1", "B-score": "inactive"}
{"smiles": "O=C(c1cc2nc(-c3ccccc3)cc(-c3ccccc3)n2n1)N1CCC2(CC1)OCCO2", "B-score": "inactive"}
{"smiles": "C/C(=N/O)c1ccc2ccc3ccccc3c2c1", "B-score": "inactive"}
{"smiles": "COc1ccccc1C1=NCc2nnc(CSC)n2-c2ccc(Cl)cc21", "B-score": "inactive"}
{"smiles": "CCCCC(=O)N/N=C/c1c(O)n(CC)c(=S)n(CC)c1=O", "B-score": "103 (active)"}
{"smiles": "N#Cc1ccc(Cn2cc(C(=O)c3ccco3)c3ccccc32)cc1", "B-score": "inactive"}
{"smiles": "COC(=O)C1=C(c2cc3ccccc3s2)C[C@@H]2CC[C@H]1N2C(=O)NCc1cccc2ccccc12", "B-score": "inactive"}
{"smiles": "CC1C2Cn3c(nc4ccccc43)C1N(C)O2", "note": "(stereo not given)", "B-score": "inactive"}
{"smiles": "Cc1nc2ccccc2c(=O)n1-c1ccc(Cl)cc1Cl", "B-score": "inactive"}
